Bioassay records: PubChem, several laboratories
TNAP inh noacc = TNAP (human) inhibition, acceptor-free conditions; purified TNAP, CDP-star luminescence, 30 min; inhibition, % at 20 µM; hit rate 0.26% among 200,000; AID 1012;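 active = tissue-nonspecific alkaline phosphatase inhibition above about 50% at 20 µM in the single-dose screen, limit read from the data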;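 note: 0% = DMSO negative control and 100% = EDTA positive control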
TNAP inh hi DEA = inhibitors of human TNAP at high phosphate acceptor concentration. P05186. purified TNAP, CDP-star luminescence, 1 M DEA. inhibition, % at 20 µM. hit rate 0.03% among 200,000. AID 1135;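 active = over 50% inhibition of tissue-nonspecific alkaline phosphatase at 20 µM in the single-dose screen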;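 note: plate controls were DMSO wells for no effect and EDTA-quenched wells as full inhibition for full effect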
TNAP act hi DEA = TNAP (human) activation, high acceptor; purified TNAP, CDP-star luminescence, 1 M DEA, 30 min; hits give high values; 0 = EDTA background, 1 = DMSO-only activity; 200,000 tested, under 10 active; activation factor at 20 µM; P05186;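 active = activation factor at least 2 at 20 µM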
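Control set: EDTA negative control, DMSO positive control / Assay system: human TNAP / Quantity: TNAP 1/800 final / Evaluation: TNAP activation factor scaled between EDTA and DMSO control wells / Measured by: luminescent substrate turnover signal / Compound dosing: one dose, 20 µM / Times: 30 min enzyme reaction at room temperature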
PKD1 kinase inh = PKD1 (human) kinase inhibition. Q15139. PKD1 kinase fluorescence polarization assay. inhibition, % (test concentration not listed). hit rate 0.056% among 200,000; in the data active = inhibition above about 50%
Target sequence (Q15139 whole entry, looked up): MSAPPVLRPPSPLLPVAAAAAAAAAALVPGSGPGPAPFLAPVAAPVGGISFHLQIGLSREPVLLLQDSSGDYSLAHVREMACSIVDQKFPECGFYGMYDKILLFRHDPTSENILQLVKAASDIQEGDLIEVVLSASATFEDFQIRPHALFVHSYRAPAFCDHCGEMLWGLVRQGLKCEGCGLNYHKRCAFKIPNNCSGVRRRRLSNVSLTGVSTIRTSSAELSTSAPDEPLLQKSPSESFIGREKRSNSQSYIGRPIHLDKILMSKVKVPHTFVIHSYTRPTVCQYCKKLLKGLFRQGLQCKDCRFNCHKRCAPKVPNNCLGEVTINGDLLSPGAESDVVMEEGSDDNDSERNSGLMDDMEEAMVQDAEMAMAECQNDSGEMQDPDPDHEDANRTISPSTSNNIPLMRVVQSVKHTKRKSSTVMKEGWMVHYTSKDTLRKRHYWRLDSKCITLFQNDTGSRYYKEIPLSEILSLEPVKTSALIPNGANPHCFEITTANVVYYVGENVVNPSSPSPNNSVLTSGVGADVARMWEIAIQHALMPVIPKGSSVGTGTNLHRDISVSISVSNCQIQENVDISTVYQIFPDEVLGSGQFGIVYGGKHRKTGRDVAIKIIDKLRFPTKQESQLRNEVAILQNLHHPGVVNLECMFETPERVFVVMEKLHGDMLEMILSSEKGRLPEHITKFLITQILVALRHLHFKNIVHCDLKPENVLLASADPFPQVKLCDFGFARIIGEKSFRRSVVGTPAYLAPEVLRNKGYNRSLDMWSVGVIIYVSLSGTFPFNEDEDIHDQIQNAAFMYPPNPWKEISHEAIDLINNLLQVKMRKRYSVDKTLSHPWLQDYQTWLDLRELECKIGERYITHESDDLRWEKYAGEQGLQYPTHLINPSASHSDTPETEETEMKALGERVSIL
Starred values were filed as active, the others as inactive. Shown are actives, neighbours in structure and some others; about 0.35% of the full set was active somewhere.

SMILES	TNAP inh noacc	TNAP inh hi DEA	TNAP act hi DEA	PKD1 kinase inh
CC1(C)CC(=O)c2c(nn(-c3ccccc3)c2-c2ccncc2)C1	-7.0	16.4	0.8	-5.9
CCOc1cc(C(c2c(C)[nH][nH]c2=O)c2c(C)[nH][nH]c2=O)ccc1OS(=O)(=O)c1ccccc1	23.8	61.6*	0.4	0.0
Nc1c(Cl)ncnc1N/N=C/c1ccc2ccccc2n1	-22.4	54.2*	0.5	2.2
O=C(N/N=C/C=C\c1ccccc1[N+](=O)[O-])c1ccccn1	-72.5	2.1	1	-18.0
Cc1c(Br)c(=O)oc2c(Br)c(O)c(O)cc12	50.0*	2.0	1	7.1
CC(=O)c1c(C(C)=O)c(C)n(-c2cccc([N+](=O)[O-])c2)c1C	-5.9	0.5	1	-1.9
Cc1n[nH]c(C)c1S(=O)(=O)N1CCOCC1	56.8*	1.6	1	-10.3
CC(C)(C)c1[nH]nc2c1C(C1C=CCCC1)C(C#N)=C(N)O2 (stereo unspecified)	32.2	-3.2	1	-2.0
Cc1noc(NS(=O)(=O)c2ccc(NC(=O)CSc3n[nH]c(-c4ccccc4)n3)cc2)c1C	60.1*	8.1	0.9	0.2
Cc1ccc(S(=O)(=O)Oc2ccc(C(c3c(C)[nH][nH]c3=O)c3c(C)[nH][nH]c3=O)cc2)cc1	-7.9	60.7*	0.4	0.4
Cc1ncc(CO)c(/C=N/NC(=O)c2cc(Br)ccc2O)c1O	58.3*	4.3	1	-6.4
CCc1n[nH]c2c1/C(=N\O)CC(C)(C)C2	3.4	-6.6	1.1	-8.7
Nc1n[nH]c(-c2ccccc2[N+](=O)[O-])n1	86.4*	2.4	1	-3.4
FC(F)(F)c1cc(-c2cccs2)n[nH]1	71.0*	-4.7	1	-2.8
O=[N+]([O-])c1ccc(Nc2c3ccccc3nc3ccccc23)cc1	10.1	18.6	0.8	67.0*
CCOc1cc(/C=C2\SC(=S)N(Nc3ccccc3)C2=O)ccc1O	37.9	49.4	0.5	4.0
COc1cc(/C=N/N=C2/C(=O)Nc3ccccc32)cc(OC)c1O	49.4	56.0*	0.4	-0.7
c1ccc(-c2n[nH]c(-c3ccccn3)n2)cc1	66.6*	-3.9	1	-0.4
Cc1c(C2Nc3ccccc3C(=O)N2O)cnn1C (stereo unspecified)	-0.5	1.0	1	-4.4
O=[N+]([O-])c1ccccc1Nc1c2ccccc2nc2ccccc12	6.8	9.1	0.9	-2.5
Clc1ccc(CSc2ccc(-c3cccnc3)nn2)cc1	7.8	3.1	1	2.4
COc1cc(/C=C2/SC(=S)N(CC3CCCO3)C2=O)ccc1O (stereo unspecified)	36.2	55.8*	0.4	-5.5
Nc1n[nH]c(-c2ccccc2)n1	35.4	-3.3	1	-6.0
Cc1[nH]nc2c1C(C1CC=CCC1)C(C#N)=C(N)O2 (stereo unspecified)	72.4*	2.1	1	-2.7
COc1cccc(C2Nc3ccccc3C(=O)N2O)c1O (stereo unspecified)	74.5*	1.2	1	5.3
SMILES	TNAP inh noacc	TNAP inh hi DEA	TNAP act hi DEA	PKD1 kinase inh
O=C1/C(=C/c2ccc(O)c(O)c2)SC(=S)N1Nc1ccccc1	93.7*	88.4*	0.1	1.8
NC(=S)N=Nc1c(O)[nH]c2ccccc12	65.2*	3.8	1	-6.6
CC1(C)CC(=O)c2c(-c3cccnc3)n[nH]c2C1	71.9*	-5.8	1.1	-8.7
O=C(O)c1[nH]nc2c1COc1ccccc1-2	91.3*	0.1	1	-7.5
COc1cc(C2C(C#N)=C(N)Oc3n[nH]c(-c4cccs4)c32)cc(OC)c1O (stereo unspecified)	53.8*	38.3	0.6	-4.3
COc1ccc(Cn2c(=O)[nH]c3cc(C(=O)NC4CCCC4)ccc3c2=O)cc1	-8.0	-1.2	1	55.9*
CN(C)c1ccc(/C=C2\N=C(c3ccc(Cl)c([N+](=O)[O-])c3)NC2=O)cc1	50.5*	44.6	0.6	-1.0
COc1ccc(O)c(/C=N/N=C2/C(=O)Nc3ccccc32)c1	16.8	7.2	0.9	-2.3
O=C(O)c1cc(-c2ccco2)[nH]n1	51.2*	5.4	0.9	3.5
O=S(=O)(NCCCN1CCN(c2ccccc2F)CC1)c1cccc2cccnc12	-7.9	-0.8	1	-13.6
Cc1cc(C)c2c(-n3cccc3)nn(C)c2n1	-2.2	-3.7	1	1.4
O=C(NCc1ccco1)c1cc(-c2ccc3c(c2)OCO3)on1	-13.6	-4.3	1	-11.5
CSc1nc(-c2ccc(Cl)cc2)nn1S(=O)(=O)c1ccccc1	10.6	-3.2	1	1.2
O=C(N/N=C/C=C/c1ccccc1[N+](=O)[O-])c1cc(-c2ccccc2)n[nH]1	64.0*	6.8	0.9	-9.0
CCS(=O)(=O)n1nc(NCc2cccc(OC)c2)nc1NCc1cccc(OC)c1	-4.9	-2.2	1	-2.1
COc1ccc(-c2[nH]ncc2CNC(C)c2cn(C)nc2C)c(F)c1 (stereo unspecified)	74.0*	-7.0	1.1	-4.0
COc1ccc(C2=NN(c3ccccc3)C(=O)/C2=C\c2ccc(O)c(OC)c2)cc1	50.1*	40.8	0.6	-7.2
C/C(=N\NC(=O)C(=O)N/N=C(\C)c1cccc(O)c1)c1cccc(O)c1	54.9*	-2.8	1	2.7
O=C1c2ccccc2C(=O)N1c1n[nH]c(CCc2ccccc2)n1	57.2*	-0.2	1	1.6
O=C(CSc1n[nH]c(-c2ccccc2)n1)Nc1ccc(Br)cn1	57.4*	1.6	1	-2.5
Cc1cccc(NC(=O)CSc2nc3nc(C)cc(C)c3c(=O)[nH]2)c1	3.9	-2.2	1	-9.4
CC1(C)Cc2nc3sc4c(=O)n(CC(=O)NCc5ccco5)cnc4c3cc2CO1	-12.7	-5.3	1.1	-5.3
O=C(O)CNC(=O)/C=C/c1ccc(Cl)cc1Cl	60.2*	1.4	1	-4.2
O=C(c1ccccc1)c1cn[nH]c1-c1ccccc1O	77.6*	0.7	1	-5.3
Cc1cc(C)nc(NN2C(=O)/C(=C/c3ccccc3)SC2=S)n1	41.9	1.4	1	7.7
SMILES	TNAP inh noacc	TNAP inh hi DEA	TNAP act hi DEA	PKD1 kinase inh
CCCCNC(=O)c1onc(CSc2cc(C)cc(C)c2)c1C(=O)O	-10.2	-3.4	1	-17.0
O=C(NCc1ccco1)C1(c2ccccc2)CCCC1	-12.0	-3.9	1	-6.1
O=C1N=c2ccccc2=C1c1sc(Nc2ccc(O)cc2)nc1O	81.6*	44.4	0.6	-7.2
Cc1c(Br)c(=O)oc2c(Br)c(O)ccc12	-12.6	-1.1	1	1.6
S=C(NCCc1ccccc1)N1CCN(Cc2ccc(Cl)c(Cl)c2)CC1	0.4	-8.5	1.1	-5.6
COc1ccc(-c2[nH]ncc2CNC(C)CCn2cccn2)c(F)c1 (stereo unspecified)	72.5*	-4.1	1	9.4
CS(=O)(=O)n1nc(-c2ccc(Cl)cc2)nc1SCc1ccccc1	67.7*	-0.3	1	0.0
